The results in this text go back to ChEMBL document CHEMBL4673249, “Anticancer Effects of Honokiol via Mitochondrial Dysfunction Are Strongly Enhanced by the Mitochondria-Targeting Carrier Berberine” (J Med Chem, 2020).

Series [1] has as its system HepG2. Briefly: Induction of apoptosis in human HepG2 cells assessed as late apoptotic cells at 2 uM after 24 hrs by annexin V/propidium iodide staining based flow cytometric analysis (reference value: 3.22%). The class given is functional. (In general: A flow cytometer gives signals particle by particle.)
The nature of series [2]: Drug uptake in human HepG2 cells mitochondria at 5 uM after 12 hrs by HPLC analysis. The format is ADME. The settings on record: hepg2, 12 h. The essentials:
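HepG2 cells given 5 μM for 12 h, then homogenized in mitochondrial extraction reagent. Spun at 600 g, 4 °C, 10 min; supernatant spun again at 11000 g, 4 °C, 10 min, and the pellet taken as mitochondria. Drug content by HPLC on a C18 column with methanol–0.1% acetic acid (80:20), detection at 265 nm. Run thrice.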

For series [3], the system named is HepG2. The series can be described thus: Induction of morphological changes in human HepG2 cells assessed as accumulation of cytoplasmic vacuoles at 4 uM after 24 hrs by optical microscopic method. The format is functional, cell-based. The essentials:
(§1)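 Cells grown at 37 °C, 5% CO2 in media with 10% FBS and penicillin/streptomycin, then treated with compound. Cytoplasmic vacuoles judged by optical microscopy. Time course at 4 μM, or 10 h exposure across increasing concentrations.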

For series [4], the system named is A549. Briefly: Induction of morphological changes in human A549 cells assessed as accumulation of cytoplasmic vacuoles at 4 uM after 24 hrs by optical microscopic method. The format is functional, cell-based.
Series [5] deals with HT-29. The series can be described thus: Antiproliferative activity against human HT29 cells assessed as reduction in cell viability after 48 hrs by MTT assay. The format is functional, cell-based. The settings on record: HT-29, 48 h. The essentials:
(§2)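 Cell lines grown at 37 °C in 5% CO2: A2780, A549, HL7702 and PC3 in RPMI 1640; HT29 in McCoy's 5A; HepG2 and PANC-1 in DMEM; all media with 10% FBS and penicillin/streptomycin. Cells seeded and left overnight, then exposed to compound for 48 h. MTT (5 mg/mL solution) added for 4 h at 37 °C, formazan dissolved in DMSO, absorbance read at 570 nm. IC50 taken from viability; run in triplicate.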
Background: Tetrazolium assays rely on reduction of a dye to a coloured formazan, in cell work by metabolically active cells.

Series [6] relates to HepG2. The series can be described thus: Induction of mitochondrial dysfunction in human HepG2 cells assessed as decrease in mitochondrial membrane […] at 1 to 4 uM after 24 hrs by JC-1 staining based flow cytometric analysis. The class given is functional, cell-based. The conditions noted are these: dose 1-4 µM. The essentials: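 HepG2 cells in 6-well plates treated for 24 h at 37 °C, then trypsinized. Stained with JC-1 at a final 2.5 μg/mL for 30 min, washed three times, resuspended in PBS and read by flow cytometry.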

For series [7], the system named is HepG2. Briefly: Potency index, ratio of HN IC50 to test compound IC50 for antiproliferative activity against human HepG2 cells. The format is functional. The essentials: (§3)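 MTT assay after 48 h drug exposure. Cells seeded overnight, MTT (5 mg/mL stock) added for 4 h at 37 °C, formazan dissolved in DMSO, absorbance read at 570 nm. IC50 taken from viability, repeated in triplicate, and the IC50 ratio calculated.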

Series [8] has as its system HepG2. Briefly: Induction of ROS generation in human HepG2 cells at 2 uM measured up to 24 hrs by DCFH-DA staining based flow cytometric analysis. The format is functional, cell-based. The settings on record: time hrs <=24. The essentials:
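HepG2 cells treated for the stated time, then loaded with 10 μM DCFH-DA in FBS-free medium for 30 min in the dark. Washed twice with PBS, trypsinized, pelleted at 1200 rpm for 5 min, resuspended in PBS and read by flow cytometry. Kit Rosup reagent served as positive agent.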

For series [9], the system named is HepG2. Briefly: Antitumour activity against human HepG2 cells xenografted in AB zebrafish assessed as inhibition of cell growth at 0.8 to 2.4 uM after 48 hrs by cell tracker CM-Dil based laser confocal microscopic method. The class given is functional. The conditions noted are these: dose 0.8-2.4 µM. The essentials: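 Wild-type AB zebrafish embryos raised at 28 °C in embryo medium (5.0 mM NaCl, 0.17 mM KCl, 0.4 mM CaCl2, 0.16 mM MgSO4). HepG2 cells labelled with CM-DiI, microinjected into 2-day-old larvae. At 4 h post-injection, larvae with the same injection spot were grouped (about 15–20 per group, three wells each). Exposed to 0.8, 1.6 or 2.4 μM in the water for 48 h; doxorubicin 1.0 μM as reference. Tumour fluorescence intensity measured by confocal microscopy.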

The test system of series [10] is HepG2. Briefly: Induction of apoptosis in human HepG2 cells assessed as necrotic cells at 4 uM after 24 hrs by annexin V/propidium iodide staining based flow cytometric analysis (reference value: 0.11%). The class given is functional.
The test system of series [11] is HepG2. The series can be described thus: Induction of morphological changes in human HepG2 cells assessed as effect on number of vacuoles at 3 uM after 24 hrs in presence of z-VAD-fmk by microscopic analysis. The class given is functional, cell-based. The essentials:
(§4)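 HepG2 cells preincubated with or without z-VAD-fmk (20 μM, 2 h), then treated with 3 μM compound. Vacuole number and size judged from optical microscopy images.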

The subject of series [12] is HepG2. Briefly: Induction of morphological changes in human HepG2 cells assessed as accumulation of vacuoles at 3 uM after 24 hrs in presence of Nec-1 by microscopic method. The class given is functional, cell-based. The essentials:
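HepG2 cells pretreated with necrostatin-1 (30 μM, 2 h), then exposed to 3 μM compound. Vacuoles imaged by optical microscopy after 24 h.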

Series [13] concerns HT-29. Briefly: Induction of morphological changes in human HT29 cells assessed as accumulation of cytoplasmic vacuoles at 4 uM after 24 hrs by optical microscopic method. The class given is functional, cell-based. The essentials:
as §1

Series [14] relates to HepG2 (Homo sapiens). Briefly: Induction of morphological changes in human HepG2 cells assessed as accumulation of cytoplasmic vacuoles at 4 uM after 24 hrs by optical microscopic method.
For series [15], the system named is HepG2. Briefly: Induction of cell death in human HepG2 cells at 3 uM after 12 hrs by MTT assay. The class given is functional, cell-based.
Series [16] concerns HepG2. Briefly: Induction of cell death in human HepG2 cells at 3 uM after 24 hrs in presence of 3-MA by MTT assay. The format is functional, cell-based. The essentials:
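HepG2 cells given 3 μM for 24 h together with CQ (10 μM) or 3-MA (1 mM). Viability measured by MTT with absorbance read at 570 nm.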

Series [17] in a line: Selectivity ratio of IC50 for antiproliferative activity against human L02 cells to IC50 for antiproliferative activity human HepG2 cells. The format is toxicity, cell-based. The settings on record: L02 cells and HepG2 cells, read-out: Ratio IC50. The essentials:
as §3

The test system of series [18] is HepG2. The series can be described thus: Antiproliferative activity against human HepG2 cells assessed as reduction in cell viability after 48 hrs by MTT assay. The class given is functional, cell-based. The conditions noted are these: HepG2, 48 h. The essentials: as §2
The subject of series [19] is L02. The series can be described thus: Induction of morphological changes in human L02 cells assessed as accumulation of cytoplasmic vacuoles at 4 uM after 24 hrs by optical microscopic method. The format is cell-based. The settings on record: l02, 24 h. The essentials: as §1
Series [20] concerns HepG2. The series can be described thus: Induction of apoptosis in human HepG2 cells assessed as viable cells at 1 uM after 24 hrs by annexin V/propidium iodide staining based flow cytometric analysis (reference value: 95.3%). The format is functional. The conditions noted are these: read-out: Activity.
Series [21] deals with HepG2. The series can be described thus: Induction of morphological changes in human HepG2 cells assessed as effect on size of vacuoles at 3 uM after 24 hrs in presence of z-VAD-fmk by microscopic analysis. The format is functional, cell-based. The essentials: as §4
The test system of series [22] is HepG2. Briefly: Induction of apoptosis in human HepG2 cells assessed as late apoptotic cells at 4 uM after 24 hrs in presence of z-VAD-fmk by annexin V/propidium iodide staining based flow cytometric analysis (reference value: 6.21%). The class given is functional.

Active and inactive are the calls of the source. The rule behind the calls is not given here.

Broadly, the IC50 is the concentration that inhibits the measured activity by half.

As for `C=CCc1ccc(O)c(-c2ccc(OCCCCCc3c4[n+](cc5c(OC)c(OC)ccc35)CCc3cc5c(cc3-4)OCO5)c(CC=C)c2)c1.[I-]`, the Activity in series [1] is on record as 3.51%; in [10] it was 0.41%; in series [19], “Active”; in series [22] it was 19.9%. The Drug uptake in [2] worked out at 66.3 µM. Besides, the outcome in series [3], in series [4], in series [6], in series [8], in series [12] and in series [13] was Active. Further, the outcome in series [14], in series [15] and in series [16] was Active. Also, the figures for the IC50 in series [5] and in series [18] were more than 5000 nM and 1630 nM, respectively. In addition, in [7], the “Ratio IC50” value came out at 14.6. Further, the “growth inhibition (GI)” value in [9] was “Active”. Further, the outcome in series [11] and in [21] was inactive. In addition, the selectivity ratio in series [17] is 2.8. The viability at 1 µM in series [20] turned out to be 93.3%.
